Measurements collected from several papers.
Compare with care: the assays were run in different laboratories. pIC50, pKi: −log10 of the molar value.
Cyp2e1: Cytochrome P450 2E1 (Cyp2e1, Rattus norvegicus, UniProt P05182)

| SMILES | tested on | test | system | conditions | quantity | value |
| --- | --- | --- | --- | --- | --- | --- |
| C=CC(=O)Nc1cccc(-c2snc3cc(-c4ccc(N)c(OC)c4)cnc23)c1 | Calu-3 | cell growth or viability, resazurin | – | – | CC50 | > 60 µM |
| C=CC1CO1 (stereo not shown) | Cyp2e1 | enzyme activity, inhibitor | rat, liver microsomes | – | pKi | 4.62 |
| O=C(O)C(F)(F)C(F)(F)C(F)(F)C(F)(F)C(F)(F)C(F)(F)C(F)(F)F | Solute carrier organic anion transporter family member 1B3 (SLCO1B3, Homo sapiens, UniProt Q9NPD5) | transporter uptake, substrate | CHO | 1 min, pH 7.4 | Km | 91.6 µM |
| CC(C)(C)NC(=O)N[C@H](C(=O)N1C[C@H]2[C@@H]([C@H]1C(=O)NC(CC1CCC1)C(=O)C(N)=O)C2(C)C)C(C)(C)C (stereo partly shown) | Calu-3 | cell growth or viability, MTT | – | 48 h | CC50 | > 250 µM |
| N=c1c2c(-c3ccccc3)c(-c3ccccc3)n(Cc3ccccc3)c2ncn1[C@H]1CC[C@H](O)CC1 | – | – | female minipig, plasma | intravenous, 0.25 mg/kg, single dose | clearance | 0.6 mL/min/kg |
| CCN(CC)CCNC(=O)c1c(C)[nH]c(/C=C2\C(=O)Nc3ccc(F)cc32)c1C | Calu-3 | cell growth or viability, resazurin | – | – | CC50 | 45.7 µM |
| Cc1ncc2n1-c1ccc(Cl)cc1C(c1ccccc1F)=NC2 | – | metabolic stability | male rat, liver microsomes | 1 µM | microsomal CLint | > 250 µL/min/mg |
| CCCCCn1cc(C(=O)Nc2cccc3ccccc23)c2ccccc21 | – | metabolic stability | Sprague-Dawley rat, liver microsomes | 1 µM, pH 7.4 | microsomal CLint | 310 µL/min/mg |
| O=c1c(O[C@@H]2O[C@H](CO)[C@@H](O)[C@H](O)[C@H]2O)c(-c2ccc(O)cc2)oc2cc(O)cc(O)c12 | MCF7 | cell growth or viability, WST-1 | – | – | pIC50 | 4.80 |
| CCCCCn1nc(C(=O)Nc2cccc3ccccc23)c2ccccc21 | – | metabolic stability | Sprague-Dawley rat, liver microsomes | 1 µM, pH 7.4 | microsomal CLint | 430 µL/min/mg |
| COc1ccnc(C(=O)N[C@H]2COC(=O)[C@H](Cc3ccccc3)[C@@H](OC(=O)C(C)C)[C@H](C)OC2=O)c1OCOC(=O)C(C)C | – | – | rat | topical | LD50 | > 5000 mg/kg |
| OCCCCO | Cyp2e1 | enzyme activity, inhibitor | Fischer 344 rat, liver microsomes | 25 mM, 30 min | activity vs control | 17% |
| NC(=O)c1c(NC(=O)c2cnn3c(C(F)(F)F)cc(-c4ccccc4)nc23)sc2c1CCCC2 | Calu-3 | cell growth or viability, MTT | – | 48 h | CC50 | > 125 µM |
